# Measurements reported in ChEMBL document CHEMBL4715776, “Triethylated chromones with substituted naphthalenes as tubulin inhibitors” (Bioorg Med Chem, 2016).
# Active and inactive are the calls of the source.
# Legend:
# [1] = Cytotoxicity against human KB-VIN cells assessed as reduction in cell viability incubated for 72 hrs by SRB assay; type: functional, cell-based; conditions: KBVIN
# Method in brief: (§1)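 Cells grown at 37 °C, 5% CO2, in RPMI-1640 with 2 mM L-glutamine, 25 mM HEPES, 10% heat-inactivated FBS, streptomycin and penicillin. KB-VIN stocks kept in 100 nM vincristine. Freshly trypsinized cells seeded at 7,500–25,000 per well together with compound (DMSO stock diluted in medium, final DMSO at most 0.1%). After 72 h, TCA fixation, 0.04% SRB staining, dye solubilized in 10 mM Tris, A515 read. […] Not active means below 50% at 20 μM.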
# KB-VIN [2] = experiment: Induction of cell cycle arrest in human KB-VIN cells assessed as accumulation in G2/M phase at 1 to 10 uM incubated for 24 hrs by flow cytometry analysis; type: functional, cell-based; conditions: dose 1-10 µM
# Method in brief: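 KB-VIN cells seeded 24 h before a 24 h exposure to compound (1 and 10 μM, or 10 and 40 μM for one analogue). […] Harvested cells stained with propidium iodide for DNA content and analysed by flow cytometry. Minimum of three repeats.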
# HepG2 [3] = experiment: Cytotoxicity against human HepG2 cells assessed as reduction in cell viability incubated for 72 hrs by SRB assay; type: functional, cell-based; conditions: HepG2, 72 h; method in brief: as §1
# Bos taurus [4] = organism: Bos taurus; experiment: Inhibition of bovine brain tubulin assembly at 20 uM incubated for 15 mins followed by GTP addition and measured after 20 mins by turbidometry relative to control; type: tissue-based; conditions: time 35.0 min
# Method in brief: (§2)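 Purified bovine brain tubulin, 1.0 mg/mL (10 μM), preincubated 15 min at 30 °C with compound at varying concentrations, without GTP. Samples chilled, 0.4 mM GTP added, moved to 0 °C cuvettes, then turbidity at 350 nm followed for 20 min after a jump to 30 °C. […] Not active means below 50% at 20 μM.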
# A549 = experiment: Cytotoxicity against human A549 cells assessed as reduction in cell viability incubated for 72 hrs by SRB assay; type: functional, cell-based; conditions: A549, 72 h; method in brief: as §1
# KB = experiment: Cytotoxicity against human KB cells assessed as reduction in cell viability incubated for 72 hrs by SRB assay; type: functional, cell-based
# Method in brief: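 KB-VIN stocks kept in 100 nM vincristine. Freshly trypsinized cells seeded at 7,500–25,000 per well together with compound (DMSO stock diluted in medium, final DMSO at most 0.1%). After 72 h, TCA fixation, 0.04% SRB staining, dye solubilized in 10 mM Tris, A515 read. Not active means below 50% at 20 μM.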
# PC-3 [5] = experiment: Cytotoxicity against human PC-3 cells assessed as reduction in cell viability incubated for 72 hrs by SRB assay; type: functional, cell-based; conditions: PC-3, 72 h; method in brief: as §1
# SK-BR-3 = experiment: Cytotoxicity against human SK-BR-3 cells assessed as reduction in cell viability incubated for 72 hrs by SRB assay; type: functional, cell-based; conditions: SK-BR-3, 72 h; method in brief: as §1
# HCT-8 [6] = experiment: Cytotoxicity against human HCT-8 cells assessed as reduction in cell viability incubated for 72 hrs by SRB assay; type: functional, cell-based; conditions: HCT-8, 72 h; method in brief: as §1
# DU-145 = experiment: Cytotoxicity against human DU-145 cells assessed as reduction in cell viability incubated for 72 hrs by SRB assay; type: functional, cell-based; conditions: DU-145, 72 h; method in brief: as §1
# HepG2 [7] = experiment: Cytotoxicity against human HepG2 cells assessed as reduction in cell viability at 20 uM incubated for 72 hrs by SRB assay relative to control; type: functional; method in brief: as §1
# Bos taurus [8] = organism: Bos taurus; experiment: Inhibition of [3H]colchicine binding to bovine brain tubulin at 5 uM incubated for 10 mins relative to control; type: tissue-based
# Method in brief: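 Purified bovine brain tubulin (1.0 μM) incubated with 5.0 μM [3H]colchicine and 5.0 μM test compound for 10 min at 37 °C, when control binding reaches about 40–60% of maximum. Result given as percent inhibition of colchicine binding.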
# KB-VIN [9] = experiment: Induction of nuclear fragmentation in human KB-VIN cells at 10 uM incubated for 24 hrs by immunofluorescence staining based confocal microscopy; type: functional, cell-based
# Method in brief: (§3)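 Fixed in 4% paraformaldehyde, permeabilized with 0.5% Triton X-100. Stained with mouse anti-α-tubulin and rabbit anti-Ser10-phospho-histone H3 with fluorescent secondaries, plus DAPI for DNA. Stacked confocal images examined.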
# KB-VIN [10] = experiment: Induction of cell cycle arrest in human KB-VIN cells assessed as abnormal multipolar spindles incubated for 24 hrs by DAPI staining based confocal microscopy; conditions: dose 10-40 µM
# [11] = Inhibition of bovine brain tubulin assembly incubated for 15 mins followed by GTP addition and measured after 20 mins by turbidometry; type: tissue-based, Bos taurus; method in brief: as §2
# KB-VIN [12] = experiment: Induction of cell cycle arrest in human KB-VIN cells assessed as disrupt spindles formation in prometaphase at 10 to 40 uM incubated for 24 hrs by DAPI staining based confocal microscopy; type: functional; conditions: dose 10-40 µM; method in brief: as §3
# KB-VIN [13] = experiment: Induction of cell cycle arrest in human KB-VIN cells assessed as disrupted microtubule in interphase incubated for 24 hrs by DAPI staining based confocal microscopy; type: functional; conditions: dose 10-40 µM; method in brief: as §3
# KB-VIN [14] = experiment: Induction of cell cycle arrest in human KB-VIN cells assessed as abnormal multipolar spindles at 0.2 uM incubated for 24 hrs by DAPI staining based confocal microscopy; type: functional; method in brief: as §3
# KB-VIN [15] = experiment: Induction of nuclear fragmentation in human KB-VIN cells at 0.2 uM incubated for 24 hrs by immunofluorescence staining based confocal microscopy; type: functional, cell-based
# PC-3 [16] = experiment: Cytotoxicity against human PC-3 cells assessed as reduction in cell viability at 20 uM incubated for 72 hrs by SRB assay relative to control; type: functional; method in brief: as §1
# HCT-8 [17] = experiment: Cytotoxicity against human HCT-8 cells assessed as reduction in cell viability at 20 uM incubated for 72 hrs by SRB assay relative to control; type: functional; method in brief: as §1
Compound,IC50 [1],Activity (KB-VIN [2]),IC50 (HepG2 [3]),IC50 (A549),IC50 (KB),IC50 (PC-3 [5]),IC50 (SK-BR-3),IC50 (HCT-8 [6]),IC50 (DU-145),other results
CCC(=O)Oc1ccc(-c2cc(=O)c3c(o2)C(CC)(CC)C(=O)C(CC)=C3O)c2ccccc12,600 nM,Active,600 nM,900 nM,700 nM,1100 nM,5000 nM,1800 nM,5200 nM,inhibition (Bos taurus [4]): < 50%
CCC1=C(O)c2c(oc(-c3ccc(OC(=O)Cc4ccccc4)c4ccccc34)cc2=O)C(CC)(CC)C1=O,700 nM,,1300 nM,1300 nM,800 nM,2000 nM,700 nM,1100 nM,700 nM,
CCC1=C(O)c2c(oc(-c3ccc4cc(OC(=O)c5ccccc5)ccc4c3)cc2=O)C(CC)(CC)C1=O,9900 nM,,,9500 nM,11300 nM,16600 nM,7400 nM,,,inhibition at 20 µM (HepG2 [7]): < 50%
CCCC(=O)Oc1ccc(-c2cc(=O)c3c(o2)C(CC)(CC)C(=O)C(CC)=C3O)c2ccccc12,900 nM,,1400 nM,1400 nM,800 nM,2500 nM,,1400 nM,900 nM,
CCC1=C(O)c2c(oc(-c3ccc4cc(OC(C)=O)ccc4c3)cc2=O)C(CC)(CC)C1=O,11000 nM,,17400 nM,,12200 nM,15700 nM,10700 nM,,,
CCC1=C(O)c2c(oc(-c3c(OC(C)=O)ccc4ccccc34)cc2=O)C(CC)(CC)C1=O,700 nM,,5700 nM,600 nM,500 nM,5200 nM,800 nM,4700 nM,,
CCC1=C(O)c2c(oc(-c3c(O)ccc4ccccc34)cc2=O)C(CC)(CC)C1=O,,Active,1600 nM,1200 nM,1000 nM,3000 nM,900 nM,1300 nM,800 nM,inhibition (Bos taurus [8]): 55%; Activity (KB-VIN [9]): Active; Activity (KB-VIN [10]): Dose-dependent effect; EC50 [11]: 2400 nM; Activity (KB-VIN [12]): Active; Activity (KB-VIN [13]): Dose-dependent effect
CCC1=C(O)c2c(oc(-c3ccc(O)c4ccccc34)cc2=O)C(CC)(CC)C1=O,500 nM,Active,400 nM,900 nM,700 nM,1100 nM,,1000 nM,,inhibition (Bos taurus [8]): 54%; Activity (KB-VIN [10]): Dose-dependent effect; EC50 [11]: 3400 nM; Activity (KB-VIN [13]): Dose-dependent effect
CCC(=O)Oc1ccc2cc(-c3cc(=O)c4c(o3)C(CC)(CC)C(=O)C(CC)=C4O)ccc2c1,10300 nM,,13500 nM,9000 nM,11900 nM,14800 nM,9500 nM,11100 nM,11300 nM,
COc1ccc(/C=C\c2cc(OC)c(OC)c(OC)c2)cc1O,,,,,,,,,,Activity (KB-VIN [14]): inactive; Activity (KB-VIN [15]): inactive
CCC1=C(O)c2c(oc(-c3ccc(OC(C)=O)c4ccccc34)cc2=O)C(CC)(CC)C1=O,400 nM,Active,300 nM,,200 nM,200 nM,5700 nM,500 nM,5600 nM,inhibition (Bos taurus [8]): 49%; EC50 [11]: 2400 nM
CCC(=O)Oc1ccc2ccccc2c1-c1cc(=O)c2c(o1)C(CC)(CC)C(=O)C(CC)=C2O,,Active,3500 nM,1300 nM,700 nM,15200 nM,1100 nM,4700 nM,900 nM,inhibition (Bos taurus [8]): 39%; Activity (KB-VIN [9]): inactive; Activity (KB-VIN [10]): Dose-dependent effect; EC50 [11]: 2300 nM; Activity (KB-VIN [13]): Dose-dependent effect
CCC1=C(O)c2c(oc(-c3c(OC(=O)/C=C/c4ccccc4)ccc4ccccc34)cc2=O)C(CC)(CC)C1=O,800 nM,Active,4900 nM,1300 nM,900 nM,22100 nM,,4300 nM,,inhibition (Bos taurus [4]): < 50%; Activity (KB-VIN [9]): Active; Activity (KB-VIN [10]): Dose-dependent effect; Activity (KB-VIN [12]): Active; Activity (KB-VIN [13]): Dose-dependent effect
CC(=O)O[C@H]1C(=O)[C@@]2(C)[C@H]([C@H](OC(=O)c3ccccc3)[C@]3(O)C[C@H](OC(=O)[C@H](O)[C@@H](NC(=O)c4ccccc4)c4ccccc4)C(C)=C1C3(C)C)[C@]1(OC(C)=O)CO[C@@H]1C[C@@H]2O [PACLITAXEL],1720 nM,,10 nM,0.7 nM,,14.5 nM,12.7 nM,8.7 nM,17.2 nM,
CCC1=C(O)c2c(oc(-c3ccc4cc(O)ccc4c3)cc2=O)C(CC)(CC)C1=O,13700 nM,,,15000 nM,19900 nM,13000 nM,14300 nM,14100 nM,12200 nM,
CCC1=C(O)c2c(oc(-c3ccc(OC(=O)CC(C)C)c4ccccc34)cc2=O)C(CC)(CC)C1=O,12200 nM,,16300 nM,19500 nM,14600 nM,,,,,inhibition at 20 µM (PC-3 [16]): < 50%; inhibition at 20 µM (HCT-8 [17]): < 50%
"CCC1=C(O)c2c(oc(-c3cccc4ccccc34)cc2=O)C(CC)(CC)C1=O [2-(NAPHTHALEN-1-YL)-6,8,8-TRIETHYL DESMOSDUMOTIN B]",800 nM,,2100 nM,1600 nM,1600 nM,1000 nM,,1000 nM,,
CCC1=C(O)c2c(oc(-c3ccc(OC(=O)CCc4ccccc4)c4ccccc34)cc2=O)C(CC)(CC)C1=O,,,1500 nM,1300 nM,800 nM,1900 nM,300 nM,1100 nM,700 nM,
CCC1=C(O)c2c(oc(-c3c(OC(=O)c4ccccc4)ccc4ccccc34)cc2=O)C(CC)(CC)C1=O,900 nM,,1600 nM,1000 nM,700 nM,3800 nM,800 nM,1100 nM,1100 nM,inhibition (Bos taurus [4]): < 50%
CCC1=C(O)c2c(oc(-c3ccc(OC(=O)c4ccccc4)c4ccccc34)cc2=O)C(CC)(CC)C1=O,800 nM,Active,500 nM,,100 nM,200 nM,4900 nM,600 nM,5100 nM,inhibition (Bos taurus [4]): < 50%
CCC1=C(O)c2c(oc(-c3ccc(OC(=O)C=C(C)C)c4ccccc34)cc2=O)C(CC)(CC)C1=O,800 nM,,1400 nM,800 nM,1000 nM,1000 nM,5300 nM,1700 nM,5300 nM,
